Measured values pooled from the literature.
Each line is one published result; the experiments were not run side by side.
Target: Tyrosine-protein kinase Lyn (LYN, Homo sapiens, UniProt P07948)

| SMILES | observed | mode | technique | tested at | endpoint | value |
| --- | --- | --- | --- | --- | --- | --- |
| O=C(NS(=O)(=O)c1ccc(NCC2CCOCC2)c([N+](=O)[O-])c1)c1ccc(N2CCN(Cc3ccc(C(F)(F)F)cc3-c3ccc(Cl)cc3)CC2)cc1Oc1cnc2[nH]ccc2c1 | cell-free assay | – | competition with immobilised ligand | 1 µM | remaining binding | 99% |
| O=C1c2ccccc2-c2n[nH]c3cccc1c23 | enzyme activity | inhibitor | – | 0.5 µM | activity vs control | 97% |
| Cc1ccc(-n2nc(C(C)(C)C)cc2NC(=O)Nc2ccc(OCCN3CCOCC3)c3ccccc23)cc1 | enzyme activity | inhibitor | – | 10 µM | inhibition | 81% |
| c1nc2c(Nc3ccc4c(c3)OCCO4)nc(Nc3ccc4c(c3)OCCO4)nc2[nH]1 | enzyme activity | inhibitor | – | 10 µM | activity vs control | 32% |
| O=c1cc(-c2cccc3c2Sc2ccccc2S3)oc(N2CCOCC2)c1 | enzyme activity | inhibitor | – | 0.5 µM | remaining activity | 106% |
| Cc1c(NC(=O)c2cc(C(N)=O)nc3cc(F)ccc23)c(C(F)(F)F)nn1Cc1ccc(C#N)cc1 | cell-free assay | – | competition with immobilised ligand | 1 µM | remaining binding | 100% |
| Cc1cc(NC(=O)c2cccc3cc(-c4cccc5[nH]nc(N)c45)ccc23)ccc1F | enzyme activity | inhibitor | – | 0.1 µM | activity vs control | 88% |
| Cn1c2c(c3ccc(Cl)c(Cl)c31)C(C#N)C1(CCCC1)NC2=O (stereo not drawn) | thermal stability | – | DSF | 10 µM | ΔTm | 0 °C |
| CC(C)(C)c1nc(-c2cccc(NS(=O)(=O)c3c(F)cccc3F)c2F)c(-c2ccnc(N)n2)s1 | enzyme activity | inhibitor | radiometric | 1 µM | remaining activity | 51% |
| Cn1c2c(c3ccc(Cl)c(Cl)c31)C(C#N)C1(CCNCC1)NC2=O (racemic) | thermal stability | – | DSF | 10 µM | ΔTm | 0.2 °C |
| Clc1ccc(Nc2nnc(Cc3ccncc3)c3ccccc23)cc1 | cell-free assay | – | – | 0.5 µM | remaining signal | 91.8% |
| O=C(Nc1cnn(-c2csc(C(=O)NC3COC3)c2)c1)Nc1c(F)cccc1Cl | enzyme activity | inhibitor | – | 5 µM | remaining activity | 95.3% |
| CNCc1ccccc1-c1csc([C@H](C)Nc2nc(C)nc3cc(OC)c(OC)cc23)c1 | cell-free assay | – | competition with immobilised ligand | 1 µM | remaining binding | 100% |
| CN(C)S(=O)(=O)c1ccc2c(c1)/C(=C/c1cc3c([nH]1)CCCC3)C(=O)N2 | cell-free assay | – | – | 0.5 µM | remaining signal | 16.2% |
| CN(C)c1ncnc(-c2ccc3nc(Nc4cc(CN5CCN(C(=O)CC(F)(F)F)CC5)ccn4)[nH]c3c2)c1Cl | cell-free assay | – | competition with immobilised ligand | 1 µM | remaining binding | 94% |
| Cn1c2c(Cl)c(Cl)ccc2c2cn[nH]c(=O)c21 | thermal stability | – | DSF | 10 µM | ΔTm | -0.1 °C |
| O=C1Nc2ccc(Cl)cc2C1=Cc1cc(Cl)c(O)c(Cl)c1 | cell-free assay | – | – | 0.5 µM | remaining signal | 81.6% |
| CNc1cccc2cc(C(=O)Nc3ccc(C(=O)O)cc3)c(=O)[nH]c12 | enzyme activity | inhibitor | – | 10 µM | inhibition | -4.6% |

| SMILES | observed | mode | technique | tested at | endpoint | value |
| --- | --- | --- | --- | --- | --- | --- |
| Nc1ncnc2occ(-c3ccc(NC(=O)Nc4cc(C(F)(F)F)ccc4F)cc3)c12 | enzyme activity | inhibitor | – | 20 µM | remaining activity | 1.4% |
| O=C(Nc1cnn(-c2csc(C(=O)NC3COC3)c2)c1)Nc1ccccc1Cl | enzyme activity | inhibitor | – | 5 µM | remaining activity | 96.8% |
| CCN(CC)CCNC(=O)c1c(C)[nH]c(/C=C2\C(=O)Nc3ccc(F)cc32)c1C | enzyme activity | inhibitor | – | 0.3 µM | inhibition | 42% |
| COc1cc(Cl)c(C(=O)N[C@@H](CN[C@H]2CC[C@@H](N)CC2)Cc2ccc(C#N)cc2)cc1-c1ccc(CN[C@H](C)c2ccc(C)cc2)o1 | enzyme activity | inhibitor | – | 1 µM | remaining activity | 90% |
| Cc1ccc(Nc2nccc(N(C)c3ccc4c(C)n(C)nc4c3)n2)cc1S(N)(=O)=O | enzyme activity | inhibitor | – | 0.5 µM | remaining activity | 52.1% |
| Cn1c2c(c3ccc(Cl)c(Cl)c31)C(C#N)C(C)(C)NC2=O (stereo not drawn) | thermal stability | – | DSF | 10 µM | ΔTm | 0.1 °C |
| Cn1nc(C(F)(F)F)cc1-c1cnc(N2CCc3cc(S(=O)(=O)Nc4c(F)cc(Cl)cc4F)cc(N4CCCC4=O)c32)nc1 | cell-free assay | – | competition with immobilised ligand | 1 µM | remaining binding | 100% |
| CNC(=O)c1cc(Oc2ccc(NC(=O)Nc3ccc(Cl)c(C(F)(F)F)c3)cc2)ccn1 | enzyme activity | inhibitor | – | 0.3 µM | inhibition | 10% |
| Cn1c2c(Cl)c(Cl)ccc2c2cc[nH]c(=O)c21 | thermal stability | – | DSF | 10 µM | ΔTm | 0 °C |
| CNCc1ccc(-c2cc(-c3nc(-c4ccc(S(=O)(=O)C(C)C)cc4)cnc3N)on2)cc1 | enzyme activity | inhibitor | – | 0.4 µM | inhibition | 13% |
| Cc1ccc(NC(=O)c2ccc(CN3CCN(C)CC3)cc2)cc1Nc1nccc(-c2cccnc2)n1 | enzyme activity | inhibitor | – | 0.5 µM | activity vs control | 59.6% |
| Cc1ccc(C(=O)Nc2ccc(CN3CCN(C)CC3)c(C(F)(F)F)c2)cc1C#Cc1cnc2cccnn12 | enzyme activity | inhibitor | – | 23.5 nM | remaining activity | 0.65% |
| O=C(NC[C@@H]1[C@H]2CN(C(=O)OCc3cc(C(F)(F)F)cc(C(F)(F)F)c3)C[C@@H]12)c1ccc2[nH]nnc2c1 | cell-free assay | – | competition with immobilised ligand | 1 µM | remaining binding | 100% |
| CN1CCC2(CC1)NC(=O)c1c(c3ccc(Cl)c(Cl)c3n1C)C2C#N (racemic) | thermal stability | – | DSF | 10 µM | ΔTm | -0.1 °C |
| CC(=O)c1c(NS(C)(=O)=O)c2cc(-c3ccc(Cl)cc3)c(-c3ccc(Cl)cc3Cl)nc2n(C)c1=O | cell-free assay | – | competition with immobilised ligand | 1 µM | remaining binding | 100% |
| CC(C)c1ccc(NC(=O)c2cccs2)c(-c2nc3ccccc3[nH]c2=O)c1 | enzyme activity | inhibitor | – | 1 µM | activity vs control | 83% |
| CC1(C)NC(=O)c2[nH]c3c(Cl)c(Cl)ccc3c2C1C#N (stereo not drawn) | thermal stability | – | DSF | 10 µM | ΔTm | 0.2 °C |
| O=C(N1CCS(=O)(=O)CC1)N1C[C@H](c2ccc(OC(F)(F)F)cc2)C[C@H](c2nc(C3CC3)no2)C1 | cell-free assay | – | competition with immobilised ligand | 1 µM | remaining binding | 85% |
